{
  "source": "ChEMBL document CHEMBL4834399",
  "about": "“Pharmacokinetics of Eleven Kratom Alkaloids Following an Oral Dose of Either Traditional or Commercial Kratom Products in Rats” (J Nat Prod, 2021)",
  "key": {"[1]": {"experiment": "Cmax in Sprague-Dawley rat plasma at 1.1 mg/kg, po administered as LKT formulation measured for 24 hrs by UPLC-MS/MS analysis", "assay_type": "ADME, organism-based", "parameters": "route oral, dose 1.1 mg/kg, time 24 hrs", "outline": "(§1)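 Jugular-cannulated male SD rats (225 ± 25 g, n = 4) were fasted 12–16 h and given one oral gavage of LKT (366 mg/kg) or OPMS liquid (0.8 mL/kg) in water at 4 mL/kg, with dosing normalized to MTG human equivalent dose. Plasma was sampled from predose to 24 h and measured by UPLC–MS/MS (LLOQ 1 ng/mL). Cmax and Tmax were read from the observed data; Cmax/dose was also reported. Mean ± SEM.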"}, "[2]": {"experiment": "Stability of the compound in rat plasma assessed as drug recovery", "assay_type": "ADME, cell-free"}, "[3]": {"experiment": "Cmax in Sprague-Dawley rat plasma at 1.77 mg/kg, po administered as OPMS liquid formulation measured for 24 hrs by UPLC-MS/MS analysis", "assay_type": "ADME, organism-based", "parameters": "route oral, time 24 hrs, dose 1.77 mg/kg", "outline": "as §1"}, "[4]": {"experiment": "Tmax in Sprague-Dawley rat plasma at 1.1 mg/kg, po administered as LKT formulation measured for 24 hrs by UPLC-MS/MS analysis", "assay_type": "ADME, organism-based", "outline": "as §1"}, "[5]": {"experiment": "Stability of the compound in water-methanol mixture (1:1) assessed as drug recovery", "assay_type": "physicochemical", "conditions": "buffer"}, "[6]": {"experiment": "Plasma concentration in Sprague-Dawley rat at 1.77 mg/kg, po administered as OPMS liquid formulation measured within 1 hrs by UPLC-MS/MS analysis", "assay_type": "ADME, organism-based", "outline": "as §1"}, "[7]": {"experiment": "Plasma concentration in Sprague-Dawley rat at 1.1 mg/kg, po administered as LKT formulation measured within 1 hrs by UPLC-MS/MS analysis", "assay_type": "ADME, organism-based", "outline": "as §1"}, "[8]": {"experiment": "Tmax in Sprague-Dawley rat plasma at 1.77 mg/kg, po administered as OPMS liquid formulation measured for 24 hrs by UPLC-MS/MS analysis", "assay_type": "ADME, organism-based", "outline": "as §1"}, "[9]": {"experiment": "Tmax in Sprague-Dawley rat plasma at 0.79 mg/kg, po administered as LKT formulation measured for 24 hrs by UPLC-MS/MS analysis", "assay_type": "ADME, organism-based", "outline": "as §1"}, "[10]": {"experiment": "Drug uptake in Sprague-Dawley rat plasma at 1.23 mg/kg, po administered as OPMS liquid formulation measured within 1 hrs by UPLC-MS/MS analysis", "assay_type": "ADME, organism-based", "outline": "as §1"}, "[11]": {"experiment": "Tmax in Sprague-Dawley rat plasma at 1.23 mg/kg, po administered as OPMS liquid formulation measured for 24 hrs by UPLC-MS/MS analysis", "assay_type": "ADME, organism-based", "outline": "as §1"}, "[12]": {"experiment": "Cmax in Sprague-Dawley rat plasma at 1.23 mg/kg, po administered as OPMS liquid formulation measured for 24 hrs by UPLC-MS/MS analysis", "assay_type": "ADME, organism-based", "parameters": "route oral, time 24 hrs, dose 1.23 mg/kg", "outline": "as §1"}, "[13]": {"experiment": "Cmax in Sprague-Dawley rat plasma at 0.79 mg/kg, po administered as LKT formulation measured for 24 hrs by UPLC-MS/MS analysis", "assay_type": "ADME, organism-based", "parameters": "route oral, time 24 hrs, dose 0.79 mg/kg", "outline": "as §1"}, "[14]": {"experiment": "Drug uptake in Sprague-Dawley rat plasma at 0.79 mg/kg, po administered as LKT formulation measured within 1 hrs by UPLC-MS/MS analysis", "assay_type": "ADME, organism-based", "outline": "as §1"}},
  "data": [
    {"smiles": "C=C[C@H]1CN2CCc3c([nH]c4cccc(OC)c34)[C@@H]2C[C@@H]1/C(=C\\OC)C(=O)OC", "values": [
      {"measurement": "Cmax", "setting": "[1]", "value": 5.3, "unit": "ng/mL"},
      {"measurement": "Drug recovery", "setting": "[2]", "value": "> 90", "unit": "%"},
      {"measurement": "Cmax", "setting": "[3]", "value": 2, "unit": "ng/mL"},
      {"measurement": "Tmax", "setting": "[4]", "value": 10, "unit": "min"},
      {"measurement": "Drug recovery", "setting": "[5]", "value": "> 80", "unit": "%"},
      {"measurement": "concentration at 1 h", "setting": "[6]", "value": "< 1", "unit": "ng/mL"},
      {"measurement": "concentration at 1 h", "setting": "[7]", "value": "< 1", "unit": "ng/mL"},
      {"measurement": "Tmax", "setting": "[8]", "value": 5, "unit": "min"}
    ]},
    {"smiles": "CC[C@@H]1CN2CC[C@@]3(C(=O)Nc4ccccc43)[C@@H]2C[C@@H]1/C(=C\\OC)C(=O)OC", "note": "[CORYNOXINE]", "values": [
      {"measurement": "Drug recovery", "setting": "[2]", "value": "> 90", "unit": "%"},
      {"measurement": "Drug recovery", "setting": "[5]", "value": "> 80", "unit": "%"}
    ]},
    {"smiles": "CC[C@@H]1CN2CC[C@]3(C(=O)Nc4ccccc43)[C@@H]2C[C@@H]1/C(=C\\OC)C(=O)OC", "note": "[CORYNOXINE B]", "values": [
      {"measurement": "Drug recovery", "setting": "[2]", "value": "> 90", "unit": "%"},
      {"measurement": "Drug recovery", "setting": "[5]", "value": "> 80", "unit": "%"}
    ]},
    {"smiles": "CC[C@H]1CN2CCc3c([nH]c4cccc(OC)c34)[C@@H]2C[C@@H]1/C(=C\\OC)C(=O)OC", "values": [
      {"measurement": "Drug recovery", "setting": "[2]", "value": "> 90", "unit": "%"},
      {"measurement": "Tmax", "setting": "[9]", "value": 10, "unit": "min"},
      {"measurement": "concentration at 1 h", "setting": "[10]", "value": "< 1", "unit": "ng/mL"},
      {"measurement": "Tmax", "setting": "[11]", "value": 5, "unit": "min"},
      {"measurement": "Cmax", "setting": "[12]", "value": 2.9, "unit": "ng/mL"},
      {"measurement": "Cmax", "setting": "[13]", "value": 2.9, "unit": "ng/mL"},
      {"measurement": "Drug recovery", "setting": "[5]", "value": "> 80", "unit": "%"},
      {"measurement": "concentration at 1 h", "setting": "[14]", "value": "< 1", "unit": "ng/mL"}
    ]},
    {"smiles": "CC[C@@H]1CN2CC[C@@]3(C(=O)Nc4cccc(O)c43)[C@H]2C[C@@H]1/C(=C\\OC)C(=O)OC", "values": [
      {"measurement": "Drug recovery", "setting": "[2]", "value": "> 90", "unit": "%"},
      {"measurement": "Drug recovery", "setting": "[5]", "value": "> 80", "unit": "%"}
    ]}
  ]
}
